Experimental data published in ChEMBL document CHEMBL1150589, “New sesquiterpenoids from the root of Guatteria multivenia” (J Nat Prod, 2002).
≈ marks a conversion by molar mass, not a printed value.

Key:
[1] = tested on: Candida albicans; experiment: Antimicrobial activity against Candida albicans; type: functional, organism-based
Outline: (§1)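 Antimicrobial assay run per an earlier method. Both IC50 and MIC were reported in µg/mL. Amphotericin B was the positive control for C. albicans and C. neoformans.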

[2] = tested on: Cryptococcus neoformans; experiment: Antimicrobial activity against Cryptococcus neoformans; type: functional, organism-based; outline: as §1
[3] = Inhibition of Candida albicans secreted aspartic protease
Outline: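 SAP inhibition assay run per an earlier method, with IC50 reported in µg/mL. Pepstatin A was the positive control.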

[4] = tested on: Staphylococcus aureus; experiment: Antimicrobial activity against Staphylococcus aureus; type: functional, organism-based; outline: as §1
[5] = tested on: Staphylococcus aureus; experiment: Antimicrobial activity against methicillin-resistant Staphylococcus aureus; type: functional, organism-based

| SMILES | IC50 [1] [µg/mL] | IC50 [2] [µg/mL] | MIC [2] [µg/mL] | IC50 [3] [µg/mL] | IC50 [4] [µg/mL] | MIC [4] [µg/mL] | MIC [5] [µg/mL] | MIC [1] [µg/mL] | IC50 [5] [µg/mL] |
| --- | --- | --- | --- | --- | --- | --- | --- | --- | --- |
| C[C@@H]1[C@H](O)[C@@H](C)/C=C/C=C/C=C/C=C/C=C/C=C/C=C/[C@H](O[C@@H]2O[C@H](C)[C@@H](O)[C@H](N)[C@@H]2O)C[C@@H]2O[C@](O)(C[C@@H](O)C[C@@H](O)[C@H](O)CC[C@@H](O)C[C@@H](O)CC(=O)O[C@H]1C)C[C@H](O)[C@H]2C(=O)O [AMPHOTERICIN B] | 0.06 (≈ 0.0649 µM) | 0.3 (≈ 0.325 µM) | 0.63 (≈ 0.682 µM) | – | – | – | – | – | – |
| COc1ccc2c(c1)C(=O)c1nccc3cc4c(c-2c13)OCO4 [ATHEROSPERMIDINE] | – | – | – | 45 (≈ 147 µM) | – | – | – | – | – |
| O=C(O)c1cn(C2CC2)c2cc(N3CCNCC3)c(F)cc2c1=O [CIPROFLOXACIN] | – | – | – | – | 0.07 (≈ 0.211 µM) | 0.39 (≈ 1.18 µM) | 3.13 (≈ 9.45 µM) | – | – |
| O=C1c2ccccc2-c2c3c(cc4ccnc1c24)OCO3 [LIRIODENINE] | 3.5 (≈ 12.7 µM) | 2 (≈ 7.27 µM) | 12.5 (≈ 45.4 µM) | – | 2 (≈ 7.27 µM) | 3.13 (≈ 11.4 µM) | 3.13 (≈ 11.4 µM) | 6.25 (≈ 22.7 µM) | 2 (≈ 7.27 µM) |
| CC(C)CC(=O)N[C@H](C(=O)N[C@H](C(=O)N[C@@H](CC(C)C)[C@@H](O)CC(=O)N[C@@H](C)C(=O)N[C@@H](CC(C)C)[C@@H](O)CC(=O)O)C(C)C)C(C)C [PEPSTATIN] | – | – | – | 0.006 (≈ 0.00875 µM) | – | – | – | – | – |
